pEC50: −log10 of the molar value. Calls of active or inactive are those of the source. The rule behind the calls is not given here.

Data set [1] concerns Human immunodeficiency virus 1. The data set can be described thus: Antiviral activity against HIV1 NL4-3 infected in human MT4 cells after 3 days by luciferase reporter gene assay. The class given is functional, organism-based. The following applies: Human immunodeficiency virus 1, NL4-3, MT4, 72 h. (In a reporter assay the amount or activity of a reporter protein is the signal.)

Data set [2] in a line: Cytotoxicity in human MT4 cells assessed as reduction of cell viability incubated for 3 days by CytoTox-Glo cytotoxicity assay. It is filed as cell-based.
A short description of data set [3]: Cytotoxicity in MDCK cells assessed as reduction of cell viability incubated for 2 days by CytoTox-Glo cytotoxicity assay. It is filed as cell-based, Canis lupus familiaris. The following applies: dog.
Data set [4] is described as follows: Selectivity index, ratio of EC50 for antiviral activity against influenza A virus (A/Puerto Rico/8/1934(H1N1)) infected in MDCK cells to EC50 for antiviral activity against HIV1 NL4-3 infected in human MT4 cells.
In the next data set the test system is Influenza A virus. The data set can be described thus: Antiviral activity against Influenza A virus (A/Puerto Rico/8/1934(H1N1)) infected in MDCK cells assessed as inhibition of virus-induced cytopathic effect incubated for 48 hrs by Cell-titer-Glo assay. The class given is functional, organism-based. The following applies: for EC50: mdck. A general note: Damage to the host cells serves as the signal in cytopathic effect assays.

Data set [5] has as its system Human immunodeficiency virus 1. The data set can be described thus: Inhibition of HIV1-mediated cellular entry in HIV1 NL4-3 VPR-GFP infected human TZM-bl cells incubated for 2 hrs by confocal microscopy. It is filed as functional, organism-based. In short, it runs like this:
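TZM-bl cells were infected with NL4-3/Vpr-GFP virus, with or without test compound at 1 µM, for 2 h. Nuclei were stained with DAPI 2 h post infection, and confocal microscopy imaged GFP. Cytosolic GFP dispersal marked entry; GFP puncta marked virus arrested at the cell or endosomal membrane. Uninfected DAPI-stained cells served as background.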

Data set [6] has as its target Envelope glycoprotein gp160 (Human immunodeficiency virus 1) (UniProt Q6QLK5). Put plainly: Induction of conformational changes in HIV1 NLDH120 envelope glycoprotein gp120 transfected in COS cells assessed as increase in gp120 binding of monoclonal antibody 17b at 10 uM after 48 hrs by FACS. The class given is cell-based. Background: In flow cytometry, cells or beads pass a laser one at a time.

A short description of data set [7]: Selectivity index, ratio of CC50 for human MT4 cells […] NL4-3 infected in human MT4 cells. The class given is toxicity, cell-based. The following applies: MT4 cells and HIV1 NL4-3 infected MT4 cells, read-out: Ratio CC50/EC50.
Data set [8] relates to Human immunodeficiency virus 1. Put plainly: Potency index, ratio of EC50 for aloperine to EC50 for test compound for antiviral activity against HIV1 NL4-3 infected in human MT4 cells after 3 days by luciferase reporter gene assay. It is filed as functional.

Envelope glycoprotein gp160 (Human immunodeficiency virus 1), sequence (Q6QLK5 1-814): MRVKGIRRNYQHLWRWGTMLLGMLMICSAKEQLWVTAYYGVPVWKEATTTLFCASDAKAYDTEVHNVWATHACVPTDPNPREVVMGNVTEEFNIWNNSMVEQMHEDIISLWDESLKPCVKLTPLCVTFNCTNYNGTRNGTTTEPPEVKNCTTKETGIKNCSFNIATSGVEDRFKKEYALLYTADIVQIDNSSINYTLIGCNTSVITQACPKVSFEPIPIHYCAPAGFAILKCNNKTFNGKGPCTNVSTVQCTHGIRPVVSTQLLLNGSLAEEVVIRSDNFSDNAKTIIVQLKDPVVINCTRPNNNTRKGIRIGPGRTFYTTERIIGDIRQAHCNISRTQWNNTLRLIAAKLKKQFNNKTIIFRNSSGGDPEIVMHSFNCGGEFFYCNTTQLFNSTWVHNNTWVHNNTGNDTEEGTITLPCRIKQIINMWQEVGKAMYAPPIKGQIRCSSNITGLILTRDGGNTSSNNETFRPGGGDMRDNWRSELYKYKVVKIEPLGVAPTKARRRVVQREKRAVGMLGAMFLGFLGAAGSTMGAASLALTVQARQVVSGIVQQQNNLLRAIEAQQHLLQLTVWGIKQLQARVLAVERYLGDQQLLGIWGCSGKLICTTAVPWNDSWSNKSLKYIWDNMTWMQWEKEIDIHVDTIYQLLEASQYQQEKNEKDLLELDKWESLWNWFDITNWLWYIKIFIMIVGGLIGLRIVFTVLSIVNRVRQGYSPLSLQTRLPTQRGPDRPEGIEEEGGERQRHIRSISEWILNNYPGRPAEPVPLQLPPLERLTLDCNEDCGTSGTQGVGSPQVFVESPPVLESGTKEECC

A word on the pEC50: it is the EC50 on a negative log10 scale, so that one unit is a factor of ten. By CC50 is commonly meant the concentration giving 50% cytotoxicity. In data set [1], `O=C(CC1CCC(F)(F)CC1)NCCCCN1CCCC2=C[C@H]3C[C@H](CN4CCCC[C@H]34)[C@@H]21` had a negative logarithm of the EC50 (pEC50) of 5.71. The 50% cytotoxic concentration (CC50) at 72 h in data set [2] is > 40 µM.

`O=C(NCCCCN1CCCC2=C[C@H]3C[C@H](CN4CCCC[C@H]34)[C@@H]21)c1ccc(S(=O)(=O)F)cc1`: the CC50 at 72 h in data set [2] is 38.5 µM.

`C1=C2CCCN[C@H]2[C@@H]2C[C@H]1[C@H]1CCCCN1C2`: the CC50 at 48 h in [3] is > 80 µM. The “Ratio EC50” value in data set [4] came to 7. For the same compound, the cytotoxic concentration (CC50) at 72 h in [2] is > 86 µM.

`O=C(Cc1ccc(S(=O)(=O)C(F)(F)F)cc1)NCCCCN1CCC[C@@H]2C[C@H]3C[C@H](CN4CCCC[C@H]34)[C@@H]21`: the negative logarithm of the EC50 (pEC50) in [1] is < 5.52. In addition, the 50% cytotoxic concentration (CC50) at 72 h in data set [2] was > 40 µM.

As to `O=C(Cc1ccc(S(=O)(=O)C(F)(F)F)cc1)NCCCCN1CCCC2=C[C@H]3C[C@H](CN4CCCC[C@H]34)[C@@H]21`, the EC50 entry in the data set with Influenza A virus is recorded as “Not Active”. For the same compound, the inhibition result in [5] is “Active”. Also, the half-maximal cytotoxic concentration (CC50) at 48 h in data set [3] was > 80 µM. In data set [1], this compound gave a negative-log EC50 (pEC50) of 6.92. Further, the result in data set [6] was Active. Also, the selectivity ratio in data set [7] was 240. Further, the CC50 at 72 h in data set [2] is 28.8 µM. Further, in data set [8], the “Ratio EC50” value is 15.

In the case of `O=C(Cc1ccc2c(c1)OCO2)NCCCCN1CCCC2=C[C@H]3C[C@H](CN4CCCC[C@H]34)[C@@H]21`, in data set [1], the pEC50 is < 5.52. Also, the CC50 at 72 h in [2] was > 40 µM.

In data set [1], `O=C(NCCCCN1CCCC2=C[C@H]3C[C@H](CN4CCCC[C@H]34)[C@@H]21)C1CCC(F)(F)CC1` had a pEC50 of 5.61. Also, the CC50 at 72 h in data set [2] was > 40 µM.

As to `O=C(Cc1ccc(S(=O)(=O)CC(F)(F)F)cc1)NCCCCN1CCCC2=C[C@H]3C[C@H](CN4CCCC[C@H]34)[C@@H]21`, in data set [1], the pEC50 was < 5.52. For the same compound, the CC50 at 72 h in data set [2] is > 40 µM.

In data set [1], `O=C(Cc1ccc(OC(F)(F)F)cc1)NCCCCN1CCC[C@@H]2C[C@H]3C[C@H](CN4CCCC[C@H]34)[C@@H]21` had a negative-log EC50 (pEC50) of 5.55. Also, the cytotoxic concentration (CC50) at 72 h in data set [2] is > 40 µM.

`O=C(NCCCCN1CCCC2=C[C@H]3C[C@H](CN4CCCC[C@H]34)[C@@H]21)c1ccc(CNS(=O)(=O)C(F)(F)F)cc1`: the CC50 at 72 h in [2] is > 40 µM.

Turning to `CC(C)(C)c1ccc(CC(=O)NCCCCN2CCCC3=C[C@H]4C[C@H](CN5CCCC[C@H]45)[C@@H]32)cc1`, the pEC50 in data set [1] is 5.68. Further, in [2], the CC50 at 72 h is > 40 µM.

Consider `O=C(NCCCCN1CCCC2=C[C@H]3C[C@H](CN4CCCC[C@H]34)[C@@H]21)c1ccc(C(=O)c2ccccc2)cc1`, for which the EC50 entry in the data set on Influenza A virus is on record as “Not Active”. In [3], the half-maximal cytotoxic concentration (CC50) at 48 h was 31.6 µM. In [1], the pEC50 is 6.01. Further, the half-maximal cytotoxic concentration (CC50) at 72 h in [2] was > 40 µM.

Consider `O=C(NCCCCN1CCCC2=C[C@H]3C[C@H](CN4CCCC[C@H]34)[C@@H]21)c1ccc(-c2cccs2)cc1`, for which the negative-log EC50 (pEC50) in [1] is < 5.52. Further, the CC50 at 72 h in data set [2] was found to be 16.2 µM.

As for `O=C(NCCCCN1CCCC2=C[C@H]3C[C@H](CN4CCCC[C@H]34)[C@@H]21)c1ccc(C(F)(F)F)c(F)c1`, in [1], the pEC50 is 5.65. In data set [2], the 50% cytotoxic concentration (CC50) at 72 h was > 40 µM.

Consider `O=C(Cc1ccc(OC(F)(F)F)cc1)NCCCCN1CCC[C@H]2C[C@H]3C[C@H](CN4CCCC[C@H]34)[C@@H]21`, for which the pEC50 in [1] is 5.82. The cytotoxic concentration (CC50) at 72 h in data set [2] is > 40 µM.

Consider `O=C(Cc1ccc([S+]([O-])C(F)(F)F)cc1)NCCCCN1CCCC2=C[C@H]3C[C@H](CN4CCCC[C@H]34)[C@@H]21` (some centres not stated), for which, in data set [1], the pEC50 is 5.78. The half-maximal cytotoxic concentration (CC50) at 72 h in [2] was > 40 µM.

For the compound `O=C(Cc1ccc(OC(F)(F)F)cc1)NCCCCN1CCCC2=C[C@H]3C[C@H](CN4CCCC[C@H]34)[C@@H]21`, the negative-log EC50 (pEC50) in the data set on Influenza A virus (Influenza A virus, A/Puerto Rico/8/1934(H1N1), MDCK, 48 h, read-out: EC50) is 4.72. Further, the CC50 at 48 h in [3] was > 80 µM.

In data set [1], `O=C(NCCCCN1CCCC2=C[C@H]3C[C@H](CN4CCCC[C@H]34)[C@@H]21)c1ccc(-c2ccsc2)cc1` gave a negative logarithm of the EC50 (pEC50) of 5.88. Further, in [2], the CC50 at 72 h stood at 21.2 µM.

In the case of `O=S(=O)(Cc1ccc(OC(F)(F)F)cc1)NCCCCN1CCCC2=C[C@H]3C[C@H](CN4CCCC[C@H]34)[C@@H]21`, in data set [1], the negative logarithm of the EC50 (pEC50) was < 5.52. For the same compound, the CC50 at 72 h in data set [2] was found to be 35.7 µM.

For the compound `O=C(NCCCCN1CCCC2=C[C@H]3C[C@H](CN4CCCC[C@H]34)[C@@H]21)c1ccc2c(c1)OCO2`, in [1], the pEC50 was < 5.52. For the same compound, the half-maximal cytotoxic concentration (CC50) at 72 h in data set [2] is > 40 µM.

With `O=C(NCCCCN1CCCC2=C[C@H]3C[C@H](CN4CCCC[C@H]34)[C@@H]21)C(=O)c1ccc(C(F)(F)F)cc1`, the EC50 entry in the data set on Influenza A virus is listed as “Not Active”. The cytotoxic concentration (CC50) at 48 h in data set [3] was > 80 µM. This compound also gave a pEC50 in data set [1] of 6.00. The 50% cytotoxic concentration (CC50) at 72 h in data set [2] is > 40 µM.

Consider `O=C(Cc1ccc(S(=O)(=O)C(F)(F)F)cc1)NCCCCN1CCC[C@H]2C[C@H]3C[C@H](CN4CCCC[C@H]34)[C@@H]21`, for which the negative-log EC50 (pEC50) in data set [1] was < 5.52. In addition, in [2], the CC50 at 72 h is > 40 µM.

On to `O=C(Cc1ccc(Br)cc1)NCCCCN1CCCC2=C[C@H]3C[C@H](CN4CCCC[C@H]34)[C@@H]21`, for which the pEC50 in data set [1] was 5.88. For the same compound, the cytotoxic concentration (CC50) at 72 h in [2] is > 40 µM.

Consider `O=C(NCCCCN1CCCC2=C[C@H]3C[C@H](CN4CCCC[C@H]34)[C@@H]21)c1ccc(S(=O)(=O)C(F)(F)F)cc1`, for which the EC50 result in the data set with Influenza A virus is given as “Not Active”. Besides, the CC50 at 48 h in data set [3] was > 80 µM. Besides, the negative logarithm of the EC50 (pEC50) in data set [1] is 6.26. The half-maximal cytotoxic concentration (CC50) at 72 h in data set [2] was > 40 µM.

On to `O=C(Cc1ccc(SC(F)(F)F)cc1)NCCCCN1CCCC2=C[C@H]3C[C@H](CN4CCCC[C@H]34)[C@@H]21`, for which the EC50 result with Influenza A virus was “Not Active”. Besides, the cytotoxic concentration (CC50) at 48 h in data set [3] is 45.1 µM. The compound further had a negative logarithm of the EC50 (pEC50) in data set [1] of 6.74. Besides, the cytotoxic concentration (CC50) at 72 h in data set [2] turned out to be 23.8 µM.

With `O=C(CCc1ccc(OC(F)(F)F)cc1)NCCCCN1CCCC2=C[C@H]3C[C@H](CN4CCCC[C@H]34)[C@@H]21`, the negative logarithm of the EC50 (pEC50) in [1] was < 5.52. Further, the 50% cytotoxic concentration (CC50) at 72 h in [2] was > 40 µM.

Take `CS(=O)(=O)c1ccc(CC(=O)NCCCCN2CCCC3=C[C@H]4C[C@H](CN5CCCC[C@H]45)[C@@H]32)cc1`: the negative logarithm of the EC50 (pEC50) in [1] was < 5.52. Also, in data set [2], the CC50 at 72 h is > 40 µM.

On to `O=C(NCCCCN1CCCC2=C[C@H]3C[C@H](CN4CCCC[C@H]34)[C@@H]21)C1CCC(C(F)(F)F)CC1` (some centres not stated), for which the negative-log EC50 (pEC50) in [1] is < 5.52. Moreover, the CC50 at 72 h in data set [2] is > 40 µM.

In [1], `CC(C)(C)c1ccc(C(=O)NCCCCN2CCCC3=C[C@H]4C[C@H](CN5CCCC[C@H]45)[C@@H]32)cc1` showed a pEC50 of 5.67. For the same compound, the half-maximal cytotoxic concentration (CC50) at 72 h in [2] came out at 12.9 µM.

On to `O=C(Cc1ccc(C(F)(F)F)cc1)NCCCCN1CCCC2=C[C@H]3C[C@H](CN4CCCC[C@H]34)[C@@H]21`, for which, in the data set on Influenza A virus, the EC50 entry is given as “Not Active”. Further, the CC50 at 48 h in [3] was > 80 µM. Further, the pEC50 in data set [1] is 6.09. Further, the half-maximal cytotoxic concentration (CC50) at 72 h in [2] is > 40 µM.

Regarding `O=S(=O)(NCCCCN1CCCC2=C[C@H]3C[C@H](CN4CCCC[C@H]34)[C@@H]21)c1ccc(OC(F)(F)F)cc1`, the pEC50 in [1] is < 5.52. In addition, the CC50 at 72 h in data set [2] was > 40 µM.

The values above are taken from ChEMBL document CHEMBL4130569, “Structure Optimization of Aloperine Derivatives as HIV-1 Entry Inhibitors” (ACS Med Chem Lett, 2017).
